Assays:
[1] = molecular target: Epidermal growth factor receptor (Homo sapiens, UniProt P00533, L858R/T790M); experiment: Inhibition of EGFR L858R/T790M double mutant (unknown origin) measured after 60 mins by ADP-Glo kinase based luminescence assay
[2] = molecular target: Epidermal growth factor receptor (Homo sapiens, UniProt P00533); experiment: Inhibition of wild type EGFR (unknown origin) measured after 60 mins by ADP-Glo kinase based luminescence assay
[3] = test system: NCI-H1975; experiment: Antiproliferative activity against human NCI-H1975 cells harboring EGFR L858R/T790M mutant assessed as reduction in cell viability incubated for 72 hrs by CCK8 assay; format: functional, cell-based; conditions: NCI-H1975, 72 h
In short: (§1)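 Cells kept as monolayers at 37 °C, 5% CO2, seeded 3000-4000/well for 12 h, then exposed to compounds for 72 h. CCK-8 added for 1-2 h at 37 °C, absorbance read at 450 nm. Each dose run in triplicate, experiment repeated at least three times. IC50 taken from dose-response curves.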

[4] = test system: A-431; experiment: Cytotoxicity against human A-431 cells harboring wild type EGFR assessed as reduction in cell viability incubated for 72 hrs by CCK8 assay; format: cell-based; conditions: A-431, 72 h; in short: as §1
[5] = test system: A549; experiment: Antiproliferative activity against human A549 cells harboring KRAS G12S mutant assessed as reduction in cell viability incubated for 72 hrs by CCK8 assay; format: functional, cell-based; conditions: A549, 72 h; in short: as §1
[6] = Cytotoxicity against human HBE cells assessed as reduction in cell viability incubated for 72 hrs by CCK8 assay; format: cell-based; in short: as §1
[7] = test system: ASPC1; experiment: Antiproliferative activity against human ASPC1 cells assessed as reduction in cell viability incubated for 72 hrs by CCK8 assay; format: functional, cell-based; conditions: ASPC1, 72 h; in short: as §1
[8] = test system: NCI-H23; experiment: Antiproliferative activity against human NCI-H23 cells harboring KRAS mutant assessed as reduction in cell viability incubated for 72 hrs by CCK8 assay; format: functional, cell-based; conditions: NCI-H23, 72 h; in short: as §1
[9] = test system: L02; experiment: Antiproliferative activity against human L02 cells assessed as reduction in cell viability incubated for 72 hrs by CCK8 assay; format: cell-based; conditions: L02, 72 h
[10] = Selectivity index, ratio of IC50 for human A-431 cells harboring wild type EGFR (unknown origin) to IC50 for human NCI-H1975 cells harboring EGFR L858R/T790M mutant

Chain of Epidermal growth factor receptor (Homo sapiens, UniProt P00533, L858R/T790M) (P00533 25-1210 T790M/L858R limits assumed): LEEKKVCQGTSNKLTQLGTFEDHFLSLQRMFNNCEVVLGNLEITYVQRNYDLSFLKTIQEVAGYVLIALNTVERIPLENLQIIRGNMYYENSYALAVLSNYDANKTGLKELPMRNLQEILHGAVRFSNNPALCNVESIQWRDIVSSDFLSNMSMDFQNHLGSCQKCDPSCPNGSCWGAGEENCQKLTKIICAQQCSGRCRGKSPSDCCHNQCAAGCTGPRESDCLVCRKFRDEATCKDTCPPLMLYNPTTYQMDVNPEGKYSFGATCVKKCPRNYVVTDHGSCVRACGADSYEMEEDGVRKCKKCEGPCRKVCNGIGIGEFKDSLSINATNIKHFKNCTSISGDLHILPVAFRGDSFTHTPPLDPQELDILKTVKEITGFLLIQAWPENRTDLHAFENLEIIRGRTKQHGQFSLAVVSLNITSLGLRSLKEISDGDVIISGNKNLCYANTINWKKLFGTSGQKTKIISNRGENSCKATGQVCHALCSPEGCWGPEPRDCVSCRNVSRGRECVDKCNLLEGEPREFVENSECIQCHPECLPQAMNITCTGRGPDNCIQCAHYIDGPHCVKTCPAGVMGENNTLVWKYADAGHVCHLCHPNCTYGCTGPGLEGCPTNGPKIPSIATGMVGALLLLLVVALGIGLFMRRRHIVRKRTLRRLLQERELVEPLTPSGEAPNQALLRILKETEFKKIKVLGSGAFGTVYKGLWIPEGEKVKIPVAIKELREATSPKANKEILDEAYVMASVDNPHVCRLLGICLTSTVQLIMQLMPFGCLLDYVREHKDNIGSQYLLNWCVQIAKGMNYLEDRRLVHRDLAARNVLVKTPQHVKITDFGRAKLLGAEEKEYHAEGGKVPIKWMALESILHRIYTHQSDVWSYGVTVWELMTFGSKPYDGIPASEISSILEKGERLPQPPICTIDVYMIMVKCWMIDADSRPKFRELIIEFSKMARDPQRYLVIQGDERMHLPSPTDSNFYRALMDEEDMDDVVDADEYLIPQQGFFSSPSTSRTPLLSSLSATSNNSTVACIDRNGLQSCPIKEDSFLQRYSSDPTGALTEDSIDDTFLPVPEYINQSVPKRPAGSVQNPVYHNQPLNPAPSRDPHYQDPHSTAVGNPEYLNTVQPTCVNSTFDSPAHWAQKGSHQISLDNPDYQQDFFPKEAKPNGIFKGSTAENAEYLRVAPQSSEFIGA
Chain of Epidermal growth factor receptor (Homo sapiens, UniProt P00533) (P00533 whole entry): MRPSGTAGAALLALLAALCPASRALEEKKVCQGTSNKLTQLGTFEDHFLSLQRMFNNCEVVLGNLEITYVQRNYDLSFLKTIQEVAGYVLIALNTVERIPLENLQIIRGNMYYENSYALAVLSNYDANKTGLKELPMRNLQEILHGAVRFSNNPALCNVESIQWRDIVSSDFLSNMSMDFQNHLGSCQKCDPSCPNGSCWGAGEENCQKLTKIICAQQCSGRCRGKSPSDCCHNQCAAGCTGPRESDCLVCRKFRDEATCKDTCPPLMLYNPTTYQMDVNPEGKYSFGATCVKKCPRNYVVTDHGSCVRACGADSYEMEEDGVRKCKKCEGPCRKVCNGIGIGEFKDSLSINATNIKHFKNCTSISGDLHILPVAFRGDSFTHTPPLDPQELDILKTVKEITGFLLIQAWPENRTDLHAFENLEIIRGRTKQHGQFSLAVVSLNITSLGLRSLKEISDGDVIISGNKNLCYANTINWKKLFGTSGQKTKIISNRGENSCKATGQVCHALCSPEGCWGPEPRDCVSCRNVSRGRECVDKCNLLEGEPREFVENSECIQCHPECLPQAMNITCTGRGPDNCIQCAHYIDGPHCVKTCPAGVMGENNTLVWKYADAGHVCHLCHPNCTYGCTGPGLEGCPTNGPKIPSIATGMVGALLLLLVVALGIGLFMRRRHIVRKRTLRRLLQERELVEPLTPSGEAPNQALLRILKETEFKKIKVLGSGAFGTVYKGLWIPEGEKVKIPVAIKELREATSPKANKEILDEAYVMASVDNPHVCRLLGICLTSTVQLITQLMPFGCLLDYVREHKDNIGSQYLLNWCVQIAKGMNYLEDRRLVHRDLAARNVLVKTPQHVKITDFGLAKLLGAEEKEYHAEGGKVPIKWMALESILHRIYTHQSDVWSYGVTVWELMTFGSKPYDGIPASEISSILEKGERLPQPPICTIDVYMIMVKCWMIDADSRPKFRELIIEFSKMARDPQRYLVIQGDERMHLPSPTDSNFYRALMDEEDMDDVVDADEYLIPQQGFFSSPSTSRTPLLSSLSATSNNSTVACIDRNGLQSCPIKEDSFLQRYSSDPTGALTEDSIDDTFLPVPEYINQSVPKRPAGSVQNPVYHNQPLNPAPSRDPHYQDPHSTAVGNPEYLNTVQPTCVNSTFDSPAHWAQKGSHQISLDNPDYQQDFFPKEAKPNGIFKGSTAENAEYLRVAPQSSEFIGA

Row | SMILES | IC50 [1] [nM] | IC50 [2] [nM] | IC50 [3] [nM] | IC50 [4] [nM] | IC50 [5] [nM] | IC50 [6] [nM] | IC50 [7] [nM] | IC50 [8] [nM] | IC50 [9] [nM] | Ratio IC50 [10]
1 | CNC(=O)c1ccccc1Nc1nc(Nc2ccc(OCCCN3CCC(C(=O)NO)CC3)cc2)ncc1Cl | 45 | 46.7 | 156 | 448 | 156 | 8570 | < 156 | 2110 | < 1250 | 2.88
2 | O=C(COc1ccc(Nc2ncc(Cl)c(Nc3ccccc3C(=O)NO)n2)cc1)NO | 65.4 | 50.2 | 1110 | 2060 | 1110 | > 40000 | 1580 | 6400 | 7870 | 1.86
3 | CNC(=O)c1ccccc1Nc1nc(Nc2ccc(N3CCC(C(=O)NO)CC3)cc2)ncc1Cl | 49.9 | 119 | 329 | 127 | 329 | 12600 | 499 | 1540 | 1730 | 0.39
4 | CN1CCN(CCOc2ccc(Nc3ncc(Cl)c(Nc4ccccc4C(=O)NO)n3)cc2)CC1 | 6.82 | 0.763 | 822 | 692 | 203 | 29800 | 244 | 642 | 1950 | 0.84
5 | O=C(CN1CCOCC1)Nc1ccc(Nc2ncc(Cl)c(Nc3ccccc3C(=O)NO)n2)cc1 | 113 | 126 | 385 | 1530 | 385 | > 40000 | 750 | 1740 | 2110 | 3.98
6 | CCOC(=O)c1ccccc1Nc1nc(Nc2ccc(OCC(=O)N3CCOCC3)cc2)ncc1Cl | 0.245 | 32 | 2900 |  |  |  |  |  | 30200 | 
7 | O=C(NO)c1ccccc1Nc1nc(Nc2ccc(OCCCN3CCOCC3)cc2)ncc1Cl | 64.8 | 1.25 | 321 | 1400 | 321 | 26500 | 1230 | 665 | 1730 | 4.38
8 | O=C(NO)c1ccccc1Nc1nc(Nc2ccc(N3CCOCC3)cc2)ncc1Cl | 116 | 169 | 109 | 1580 | 109 | > 40000 | 1410 | 801 | 2190 | 14.46
9 | CNC(=O)c1ccccc1Nc1nc(Nc2ccc(CN3CCC(C(=O)NO)CC3)cc2)ncc1Cl | 117 | 1.09 | 245 | 1160 | 245 | 15900 | 374 | 8420 | 1280 | 4.72
10 | CNC(=O)c1ccccc1Nc1nc(Nc2ccc(NC(=O)CN3CCOCC3)c(C)c2)ncc1Cl | 3.89 |  | 333 |  |  |  |  |  |  | 
11 | O=C(NO)c1ccccc1Nc1nc(Nc2ccc(CN3CCOCC3)cc2)ncc1Cl | 98.8 | 4.5 | < 78.1 | 2430 | < 78 | 29100 | < 156 | 554 | < 1250 | >31.08
12 | O=C(O)c1ccccc1Nc1nc(Nc2ccc(OCC(=O)N3CCOCC3)cc2)ncc1Cl | 199 | 81.4 | > 10000 |  |  |  |  |  | 15500 | 
13 | O=C(NO)c1ccccc1Nc1nc(Nc2ccc(OCC(=O)N3CCOCC3)cc2)ncc1Cl | 16 | 57.3 | 129 | 670 | 129 | 20200 | 530 | 820 | 4810 | 5.19
15 | CN1CCN(c2ccc(Nc3ncc(Cl)c(Nc4ccccc4C(=O)NO)n3)cc2)CC1 | 68.8 | 6.56 | < 78.1 | 253 | < 78 | 22600 | < 156 | 217 | < 1250 | >3.24

Reference: ChEMBL document CHEMBL4831496, “Noncovalent EGFR T790M/L858R inhibitors based on diphenylpyrimidine scaffold: Design, synthesis, and bioactivity evaluation for the treatment of NSCLC” (Eur J Med Chem, 2021)
